An excerpt weighted towards active compounds, which were near 2.5% of everything screened.
GRK2 aptamer HTS – human GRK2 inhibition via aptamer displacement; P25098; bead flow cytometry, FAM-aptamer displacement from GRK2; inhibition of aptamer binding, % at 10 µM; 0.59% of 330,000 active;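 active = inhibition of aptamer binding above 40%, roughly 3 SD of noise, on plates passing a quality check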;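 note: median bead fluorescence of bound FAM aptamer so fluorescent compounds give negative values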
Target sequence (P25098 whole entry, looked up): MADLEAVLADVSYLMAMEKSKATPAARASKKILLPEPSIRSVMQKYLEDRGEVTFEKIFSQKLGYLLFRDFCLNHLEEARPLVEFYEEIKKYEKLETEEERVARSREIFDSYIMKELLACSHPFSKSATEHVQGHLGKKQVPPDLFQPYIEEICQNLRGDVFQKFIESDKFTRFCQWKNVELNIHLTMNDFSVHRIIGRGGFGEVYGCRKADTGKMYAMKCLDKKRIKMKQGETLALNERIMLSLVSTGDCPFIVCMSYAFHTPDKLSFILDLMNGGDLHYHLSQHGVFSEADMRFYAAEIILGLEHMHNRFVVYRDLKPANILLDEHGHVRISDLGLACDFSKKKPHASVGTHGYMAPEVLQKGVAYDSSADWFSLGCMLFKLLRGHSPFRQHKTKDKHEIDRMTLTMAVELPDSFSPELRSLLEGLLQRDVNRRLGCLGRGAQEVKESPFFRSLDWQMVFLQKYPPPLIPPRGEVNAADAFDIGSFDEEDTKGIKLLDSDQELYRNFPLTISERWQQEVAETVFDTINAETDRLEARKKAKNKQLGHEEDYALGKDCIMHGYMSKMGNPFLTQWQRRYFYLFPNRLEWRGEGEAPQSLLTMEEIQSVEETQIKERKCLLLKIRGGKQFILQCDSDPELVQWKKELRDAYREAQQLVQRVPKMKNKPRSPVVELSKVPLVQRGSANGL
NadD block – inhibitors of Staphylococcus aureus NadD | AID 602399 | inhibition, % at 20 µM | 0.78% of 360,000 active | purified NadD enzyme, colorimetric absorbance read-out; in the data active = inhibition above about 26%
SENP1 inh – inhibitors of human SENP1 SUMO protease catalytic domain; Q9P0U3; recombinant SENP1 catalytic domain, CyPet-SUMO1-YPet FRET cleavage; inhibition, % at 10 µM; 0.21% of 360,000 active;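 active = inhibition at least 30% at 10 µM, raw YFP signal under a set limit, fluorescence ratio 0.5 to 1.5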
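Test system: recombinant human SENP1 catalytic domain, His6-tagged / Medium: pH 8 Tris buffer with EDTA, NaCl, BME, BSA, NP40, catalase / Also added: SUMO1 FRET substrate flanked by Cypet and Ypet, 25 nM / Times: 50 min reaction at room temperature / Signal: FRET, CFP and YFP emission / Control set: no-enzyme low control and enzyme-plus-DMSO high control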
ABHD5 PLIN5 PPI – ABHD5-PLIN5 protein interaction inhibition | Q00G26+Q8WTS1 | Split G. princeps luciferase complementation, luminescence, 4 h | inhibition, % at 4 µM | 0.78% of 360,000 active | AID 602281;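 active = inhibition above the mean inhibition across every tested compound plus 3 SD, cut at about 22% in these data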
Beta2AR agonist – activates human beta-2 adrenergic receptor causing internalization; P07550; Am2.2-beta2AR cells, FAP receptor internalization, flow cytometry; response, % (test concentration not listed); 0.43% of 340,000 active; AID 504454;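 active = response above a set limit, near 3 SD of response in nonfluorescent compounds, cut at about 42% in these data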
ABHD5 PLIN5 conf – confirmation of human ABHD5-PLIN5 interaction inhibitors. shares compounds with ABHD5 PLIN5 PPI. biochemical ABHD5-PLIN5 interaction, luminescence. inhibition, % at 4 µM. 67% of 2,200 active; in the data active = inhibition above about 23%
HNF4 split-luc – HNF4 split-luciferase signal hit, counter-screen | shares compounds with ABHD5 PLIN5 PPI | HNF4 dimerization, luminescence, biochemical | inhibition, % at 4 µM | 77% of 2,200 active;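 active = mean inhibition across replicate wells exceeding the computed hit threshold, cut at about 13% in these data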;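 note: light from luciferase halves that rejoin when HNF4 fusion proteins dimerize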
Large screens that a line does not name were inactive (follow-up assays come after a bar, where shown).

CC(NC(=O)/C=C/c1ccco1)c1nc2ccccc2n1Cc1ccccc1F (stereo not drawn)	ABHD5 PLIN5 PPI 35 | ABHD5 PLIN5 conf inactive | HNF4 split-luc inactive
CCOc1ccc(NC(=O)C2C3C=CC4(O3)C2C(=O)N(Cc2cccnc2)C4C(=O)NC2CCCCC2)cc1 (stereo not drawn)	none
CCOC(=O)C1=C(C)N=c2s/c(=C/c3ccc(OCC(=O)O)cc3)c(=O)n2C1c1cc(OC)c(OC)c(OC)c1 (stereo not drawn)	none
Cc1ccc(NC(CC(=O)c2ccccc2)C(=O)O)cc1Cl (stereo not drawn)	ABHD5 PLIN5 PPI 29 | ABHD5 PLIN5 conf inactive | HNF4 split-luc 40
COc1ccc2cc(C3CC(c4ccco4)=NN3S(C)(=O)=O)c(Cl)nc2c1 (stereo not drawn)	none
O=C(NCC(c1ccco1)N1CCCCC1)c1ccc([N+](=O)[O-])s1 (stereo not drawn)	none (no result: Beta2AR agonist)
Cc1ccc2nc(C(C)(C)C)c(Cc3ccsc3)n2c1	ABHD5 PLIN5 PPI 40 (no result: GRK2 aptamer HTS, Beta2AR agonist) | ABHD5 PLIN5 conf 55 | HNF4 split-luc 48
NC(=O)c1ccc(-n2c(CCC(=O)O)ccc2-c2cccs2)cc1	ABHD5 PLIN5 PPI 31 | ABHD5 PLIN5 conf inactive | HNF4 split-luc 40
COc1ccccc1C(=O)Nc1sc(C(=O)N2CCCC2)c(C)c1C#N	ABHD5 PLIN5 PPI 60 | ABHD5 PLIN5 conf inactive | HNF4 split-luc inactive
CCOc1cc(/C=C/C(=O)c2ccc(OC)c(CN3CCOCC3)c2)cc(Br)c1O	ABHD5 PLIN5 PPI 23 | ABHD5 PLIN5 conf 30 | HNF4 split-luc 24
O=C(Nc1ccon1)Nc1ccccc1C(F)(F)F	none
Cc1ccc(-c2csc3ncnc(OCC(=O)NC(=O)NCc4ccco4)c23)cc1	ABHD5 PLIN5 PPI 31 | ABHD5 PLIN5 conf inactive | HNF4 split-luc 13
O=C(O)c1ccccc1-c1ccccc1C(=O)Nc1ccc(F)cc1	none
COc1ccc(NC(=O)/C(Cl)=C(/Cl)S(=O)Cc2ccccc2)cn1 (stereo not drawn)	ABHD5 PLIN5 PPI 95, Beta2AR agonist 50 | ABHD5 PLIN5 conf 97 | HNF4 split-luc 103
O=C(NCCCn1ccnc1)c1ccc(Br)s1	none
COc1cc(-c2cc(C(=O)Nc3ccc(N4CCOCC4)cc3)c3ccccc3n2)cc(OC)c1OC	ABHD5 PLIN5 PPI 24 | ABHD5 PLIN5 conf inactive | HNF4 split-luc inactive
CCSC1=N/C(=C\c2cccc(F)c2)C(=O)S1	none
CCOC(=O)Nc1ccc2c(c1)N(C(=O)CCN(CC)CC)c1ccccc1S2=O (stereo not drawn)	ABHD5 PLIN5 PPI 23.2 | ABHD5 PLIN5 conf inactive | HNF4 split-luc 77.5
COc1ccc(-n2c(SCC(=O)O)nc3sc4c(c3c2=O)CCCC4)cc1	none
C#CCOCCOCCOCCNc1nc(N2CCN(C(=O)CCCCCCCCCCNC(=O)[C@@H](CCSC)n3cc(CCO)nn3)CC2)nc(N2CCN(C(=O)CCCCCCCCCCNC(=O)[C@H](CO)n3cc(CCCCCN)nn3)CC2)n1	ABHD5 PLIN5 PPI 45.9 | ABHD5 PLIN5 conf inactive | HNF4 split-luc inactive
Cc1cc(NS(=O)(=O)c2ccc(NC(=O)/C=C/c3ccc(C)o3)cc2)nc(C)n1	ABHD5 PLIN5 PPI 28.6 | ABHD5 PLIN5 conf 51.3 | HNF4 split-luc 60.3
C#CCN(C[C@H]1[C@H](OC(=O)NC2CCCC2)[C@H](OC(=O)NC2CCCC2)C[C@@H](C(=O)OC)[C@H]1C(=O)OC)S(=O)(=O)c1ccc(C)cc1	none (no result: GRK2 aptamer HTS, Beta2AR agonist)
CC(C)(C)c1nc2ccc(NS(=O)(=O)c3ccc(F)c(F)c3F)cc2[nH]1	none
O=[N+]([O-])c1ccc(N2N=C(c3ccco3)CC2c2ccccc2)cc1 (stereo not drawn)	ABHD5 PLIN5 PPI 29 | ABHD5 PLIN5 conf inactive | HNF4 split-luc 24
CCOc1cc(/C=C2\CN(CC)C/C(=C\c3ccc(O)c(OCC)c3)C2=O)ccc1O	ABHD5 PLIN5 PPI 83 | ABHD5 PLIN5 conf 94 | HNF4 split-luc 81
CCc1cc2c(=O)n(Cc3ccco3)c(SCc3c(C)noc3C)nc2s1	ABHD5 PLIN5 PPI 26 | ABHD5 PLIN5 conf 30 | HNF4 split-luc 51
CC1OC(CC(=O)O)CC2=C1C(=O)c1c(O)cccc1C2=O (stereo not drawn)	ABHD5 PLIN5 PPI 99, Beta2AR agonist 75 (no result: GRK2 aptamer HTS) | ABHD5 PLIN5 conf inactive | HNF4 split-luc inactive
C#CCOCCOCCOCCNc1nc(N2CCN(C(=O)CCCCCCCCCCNC(=O)[C@@H](CCC(=O)O)n3cc(CCCCCN)nn3)CC2)nc(N2CCN(C(=O)CCCCCCCCCCNC(=O)[C@H](CO)n3cc(CCCCCN)nn3)CC2)n1	ABHD5 PLIN5 PPI 35.9 | ABHD5 PLIN5 conf inactive | HNF4 split-luc inactive
CCN(CC)C(=O)c1cccc(-c2csc(C(O)c3ccc(F)cc3)n2)c1 (stereo not drawn)	none (no result: GRK2 aptamer HTS, Beta2AR agonist)
CN(Cc1cnn(Cc2ccccc2)c1)C(=O)c1cccc(S(=O)(=O)N2CCOCC2)c1	none
CCOc1ccc(NS(=O)(=O)c2cc(C(=O)NCCN3CCOCC3)ccc2C)cc1	none
O=C(/C=C/c1ccccc1)c1cc(Br)ccc(=O)c1O	ABHD5 PLIN5 PPI 43.9 | ABHD5 PLIN5 conf 76.2 | HNF4 split-luc 67.8
COc1cc(C2NC(=O)c3ccccc3O2)cc(OC)c1OC (stereo not drawn)	none
Cc1cc(C(=O)N/N=C/c2ccc(-c3cccc([N+](=O)[O-])c3)o2)n[nH]1	none
OC(CCc1ccncc1)COc1ccccc1 (stereo not drawn)	none
CCC[C@@H](CN1CCC[C@H]1CN1C(N)=NC[C@@H]1Cc1ccccc1)N1C[C@@H]([C@H](C)CC)N(CCc2ccc(Cl)c(Cl)c2)C1=N	ABHD5 PLIN5 PPI 26 | ABHD5 PLIN5 conf inactive | HNF4 split-luc inactive
Cc1cc(-n2cc(Br)c(=O)[nH]c2=O)nc(-c2ccccc2)n1	none
CC(=O)c1ccc(-n2c(CCC(=O)O)ccc2-c2cccs2)cc1	ABHD5 PLIN5 PPI 32 | ABHD5 PLIN5 conf inactive | HNF4 split-luc 49
Cn1nc(N2CCN(S(=O)(=O)c3ccccc3)CC2)c(=O)n(C)c1=O	none

Compound activity deposited in PubChem BioAssay by several laboratories.
